# Calls of active or inactive are those of the source.
# What was measured:
# [1] = test system: Mus musculus; experiment: Analgesic activity in mouse model of spared nerve injury assessed as reduction in cold hyperalgesia at 30 mg/kg, ip measured at 7 days interval for up to 21 days post spared nerve injury by cold plantar test; assay type: functional, organism-based
# Procedure, shortened: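 Male mice (BALB/c or C57BL/6, 6-8 weeks) after SNI; compound given i.p. in 5% DMSO, 5% Tween 80, 90% saline. Mice acclimated 3 days on a 6 mm glass plate. A syringe packed with powdered dry ice was applied under the centre of the left hindpaw. Paw withdrawal latency was timed by stopwatch with a 30 s cutoff. Groups compared by unpaired t test or Mann-Whitney.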
# [2] = target: T1, Potassium channel subfamily K member 2 (Homo sapiens) (UniProt O95069); experiment: Activation of recombinant human TREK1 expressed in HEK293T cells assessed as increase in K+ current amplitude at 30 uM by whole cell voltage clamp electrophysiological analysis; assay type: cell-based
# T1 sequence (whole entry): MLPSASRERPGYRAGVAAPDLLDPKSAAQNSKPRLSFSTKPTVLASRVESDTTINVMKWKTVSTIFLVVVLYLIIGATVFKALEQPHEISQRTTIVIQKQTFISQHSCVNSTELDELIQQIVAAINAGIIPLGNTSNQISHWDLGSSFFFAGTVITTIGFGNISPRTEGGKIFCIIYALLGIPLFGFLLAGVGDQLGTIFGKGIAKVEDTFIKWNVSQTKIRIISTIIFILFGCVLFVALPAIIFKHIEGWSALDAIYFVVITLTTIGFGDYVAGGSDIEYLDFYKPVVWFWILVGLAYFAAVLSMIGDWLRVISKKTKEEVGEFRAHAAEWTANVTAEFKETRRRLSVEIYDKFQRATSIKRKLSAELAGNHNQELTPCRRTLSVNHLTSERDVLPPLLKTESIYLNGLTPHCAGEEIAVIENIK
# [3] = test system: Mus musculus; experiment: Analgesic activity in mouse assessed as increase in tail flick latency time at 5 mg/kg, ip at 52 degC by tail immersion test; assay type: functional, organism-based
# Procedure, shortened: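 Male BALB/c or C57BL/6 mice, 6–8 weeks, acclimated in a holder 15 min/day for 3 days. Distal 3 cm of tail immersed at 5, 20, 40, 46 or 52 °C; flick latency recorded, cut-off 15 s. Compound i.p. in 5% DMSO/5% Tween 80/90% saline (1.25–10 mg/kg at 52 °C; 5 mg/kg across temperatures).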
# [4] = test system: Mus musculus; experiment: Analgesic activity in cerulein-induced mouse model of acute pancreatitis assessed as reduction in myeloperoxidase activity at 10 mg/kg, ip administered at 2 hrs interval for 10 hrs starting from post-first cerulein challenge and measured 12 hrs post-first cerulein challenge; assay type: functional, organism-based
# Procedure, shortened: (§1)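 Cerulein pancreatitis: 7 hourly i.p. injections of 50 µg/kg; 10 mg/kg compound i.p. at 2, 4, 6, 8 and 10 h. Mice killed at 12 h and pancreas harvested for MPO activity and H&E histology. Ten random fields per slide scored blind by two observers for edema, inflammatory infiltration and acinar necrosis; n = 6.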
# [5] = test system: Mus musculus; experiment: (§2) Analgesic activity in cerulein-induced mouse model of acute pancreatitis assessed as reduction in pancreatic necrosis at 10 mg/kg, ip administered at 2 hrs interval for 10 hrs starting from post-first cerulein challenge and measured 12 hrs post-first cerulein challenge by H and E staining based histopathological analysis; assay type: functional, organism-based; procedure, shortened: as §1
# [6] = test system: Mus musculus; experiment: as §2, with “inflammatory infiltration” for “necrosis”; assay type: functional, organism-based; procedure, shortened: as §1
# [7] = test system: Mus musculus; experiment: as §2, with “edema” for “necrosis”; assay type: functional, organism-based; procedure, shortened: as §1
# [8] = target: T1, Potassium channel subfamily K member 2 (Homo sapiens); experiment: Activation of recombinant human TREK1 expressed in HEK293T cells assessed as increase in K+ current amplitude at 1 mM by whole cell voltage clamp electrophysiological analysis; assay type: cell-based
smiles,measurement,setting,value
CC(C)C[C@H](CN)CC(=O)O,Activity,[1],Active
Cc1ccc2nc(-c3ccc(NC(=O)C4CCCC4)cc3)sc2c1,Activity,[2],inactive
same,Activity,[3],inactive
same,Activity,[4],inactive
same,Activity,[5],inactive
same,Activity,[6],inactive
same,Activity,[7],inactive
COC(=O)[C@H]1CC[C@@H](C(=O)Nc2ccc(-c3nc4ccc(C)cc4s3)cc2)C1,Activity,[2],inactive
C[N+](C)(C)CCSS(C)(=O)=O,Activity,[8],inactive
